Measurements collected from several papers.
Each line is one published result; the experiments were not run side by side.
Target: Vascular endothelial growth factor receptor 3 (FLT4, Homo sapiens, UniProt P35916)

SMILES | observed | method | concentration | remaining binding [%]
C[C@H]1CCN(c2nccc(-c3cnn4ncccc34)n2)C1 | binding |  | 1 µM | 100
C=CC(=O)N1CCC(C(=O)NCC(=O)N2CCN(c3nc(-c4cnc(N)nc4C(F)F)nc(N4CCOCC4)n3)CC2)CC1 | binding | competition with immobilised ligand | 1 µM | 96
CNC(=O)[C@@H]1CC[C@@H](n2c(-c3ccc4cnccc4c3)nc3ccc(C(=O)NCc4cccc(C(N)=O)c4)cc32)C1 | binding | competition with immobilised ligand | 1 µM | 100
CNCc1ccccc1-c1csc([C@@H](C)Nc2nc(C)nc3cc(OC)c(OC)cc23)c1 | cell-free assay | competition with immobilised ligand | 1 µM | 83
Nc1ncc2c(n1)-c1c([nH]c3ccc(C#CC4CC4)cc13)CCCC2 | binding | competition with immobilised ligand | 1 µM | 100
O=C(NCC1CCOCC1)c1n[nH]cc1NC(=O)c1c(F)cccc1F | binding | competition with immobilised ligand | 1 µM | 95
CN(C)c1nccc(-c2cnc3ncccn23)n1 | binding |  | 1 µM | 88
c1cncc(-c2cccc(Nc3nccc(NC4CCCCC4)n3)c2)c1 | binding | competition with immobilised ligand | 10 µM | 18
O=C(NCCCN1CCOCC1)c1ccc(Nc2nccc(-c3cc4ccccc4s3)n2)cc1 | binding | competition with immobilised ligand | 1 µM | 50
COc1cnc(Nc2cccc(S(N)(=O)=O)c2)nc1N1CCN(c2ccccc2)C(=O)C1 | binding | competition with immobilised ligand | 1 µM | 100
Cc1cc(C)c(-n2ccn3nc(-c4cccnc4)cc23)cc1NC(=O)c1cc(C#N)cc(S(F)(F)(F)(F)F)c1 | cell-free assay | competition with immobilised ligand | 0.1 µM | 77.6
F[C@@H]1CCN(c2nccc(-c3cnn4ncccc34)n2)C1 | binding |  | 1 µM | 90
Nc1c(C(=O)NCc2ccc(C(=O)NCCCC3CCCCC3)cc2)cnn1-c1ccccc1 | cell-free assay | competition with immobilised ligand | 0.1 µM | 100
CN(C)c1nccc(-c2cnn3ncccc23)n1 | binding |  | 1 µM | 100
CCCOc1ccc([C@@H]2[C@@H](C(=O)O)[C@H](c3ccc4c(c3)OCO4)CN2CC(=O)Nc2c(CC)cccc2CC)cc1 | cell-free assay | competition with immobilised ligand | 1 µM | 100
N[C@@H]1CCN(c2nccc(-c3cnn4ncccc34)n2)C1 | binding |  | 1 µM | 100
CC(=O)c1c(NS(C)(=O)=O)c2cc(-c3ccc(Cl)cc3)c(-c3ccc(Cl)cc3Cl)nc2n(C)c1=O | cell-free assay | competition with immobilised ligand | 1 µM | 100
O=C(c1ccc(Nc2ncc(Cl)c(-c3ccc(Cl)s3)n2)cc1)N1CCC(N2CCCC2)CC1 | binding | competition with immobilised ligand | 1 µM | 0.15
FC(F)(F)Oc1cccc(-c2cnc3ccc(-c4ccncc4)nn23)c1 | cell-free assay | competition with immobilised ligand | 5 µM | 84
O=C(c1ccc(Nc2ncc(Cl)c(-c3cc4ccccc4s3)n2)cc1)N1CCC(N2CCCC2)CC1 | binding | competition with immobilised ligand | 1 µM | 0.7
Cc1nc(N2CC[C@@H](O)C2)ncc1-c1cc(C(F)(F)F)cc2[nH]ncc12 | cell-free assay | competition with immobilised ligand | 1 µM | 100
CCN(CC)CCCCNc1ncc2cc(-c3cc(OC)cc(OC)c3)c(NC(=O)NC(C)(C)C)nc2n1 | cell-free assay | competition with immobilised ligand | 1 µM | 6
COc1ccnn2ncc(-c3ccnc(N(C)C)n3)c12 | binding |  | 1 µM | 100
